The full list was thinned out, with hits kept by preference.
Bfl-1 A1 inh – inhibitors of the anti-apoptotic protein A1, read as caspase activation. caspase activation, % (test concentration not listed). MEF A1-2A-BIM cells, Caspase-Glo 3/7 luminescence, 3 h; percent of clofoctol response, vehicle zero. 330,000 compounds, 0.066% hits;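 active means over half of replicate activation scores above 10%, or exactly half above 10 with the replicate mean above 10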
UPR XBP1 act – activators of adaptive arm of unfolded protein response (XBP1); CHO-XBP1 luciferase reporter, IRE1-XBP1 UPR activation, luminescence; percent of tunicamycin response, DMSO as zero; activation, % at 20 µM; 330,000 compounds, 0.33% hits;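 active means versus positive control, 20 µM dose yields 30% or more activation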
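Assay system: CHO-XBP1 luciferase reporter cells; Schedule: 6 h treatment, 37 °C; Detection: glow luminescence from Steady-Glo reagent; Benchmarks: high control tunicamycin 10 µg/mL final, low control DMSO vehicle only.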
CHOP inh – CHOP inhibition in unfolded protein response; CHO-K1 CHOP-promoter luciferase, tunicamycin-induced, 15-18 h; inhibition, % at 10 µM; 220,000 compounds, 3.8% hits; AID 2732;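 active means compounds that reduced the stress-induced luciferase reporter signal by more than about 70% of percent inhibition, limit read from the data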
CHOP UPR activ – apoptotic UPR (CHOP) activation | CHO-CHOP luciferase reporter, luminescence; percent of tunicamycin response over DMSO baseline | activation, % at 10 µM | 330,000 compounds, 0.34% hits;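 active means at 10 µM dose, activation of 40% or more, normalized to positive control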
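Material: CHO-CHOP cells, stable luciferase reporter of PERK-eIF2a-CHOP signalling; quantity: 500 reporter cells seeded per well; buffer or medium: F12 medium containing 10% fetal bovine serum; compound: one dose, 10 µM in 0.5% DMSO; incubation: 6 h compound treatment, 37 °C; measured by: Steady-Glo luciferase luminescence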
Hits are given with their value.

How did O=C(N/N=C/c1ccc2c(c1)OCO2)c1ccc(Br)o1 do in these assays?
Bfl-1 A1 inh: inactive; UPR XBP1 act: inactive; CHOP inh: inactive; CHOP UPR activ: inactive

What do the screens show for `COc1cc(NC(=O)NCCN2CCN(c3ccc(Cl)cc3)CC2)ccc1C`?
Bfl-1 A1 inh: inactive; UPR XBP1 act: inactive; CHOP inh: 84; CHOP UPR activ: inactive

What do the screens show for `CN1C(C(=O)c2ccccc2)=C(N)c2ccccc2S1(=O)=O`?
Bfl-1 A1 inh: inactive; UPR XBP1 act: inactive; CHOP inh: inactive; CHOP UPR activ: inactive

What do the screens show for `O=C(NCc1ccc(Cl)cc1)c1ccc(COCC(F)(F)F)o1`?
Bfl-1 A1 inh: inactive; UPR XBP1 act: inactive; CHOP inh: inactive; CHOP UPR activ: inactive

What do the screens show for `O=C(COC(=O)c1cc(=O)[nH]c2ccccc12)c1ccc(Br)cc1`?
Bfl-1 A1 inh: inactive; UPR XBP1 act: inactive; CHOP inh: 71.7; CHOP UPR activ: inactive

How did O=C(N/C=N/OCc1ccc(Cl)cc1Cl)NOCc1ncc(C(F)(F)F)cc1Cl do in these assays?
Bfl-1 A1 inh: inconclusive; UPR XBP1 act: inactive; CHOP inh: 95; CHOP UPR activ: inactive

What do the screens show for `CCC(=O)Nc1nnc(SCC(=O)Nc2ccc3c(c2)OCO3)s1`?
Bfl-1 A1 inh: inactive; UPR XBP1 act: inactive; CHOP UPR activ: inactive

What do the screens show for `O=C(CSc1nnc(CNc2cccc(Cl)c2)o1)OC1CCCCC1`?
Bfl-1 A1 inh: inactive; UPR XBP1 act: inactive; CHOP inh: 80; CHOP UPR activ: inactive

How did CCCc1ccc(-c2cc(C(=O)N/N=C/c3ccc([N+](=O)[O-])o3)c3ccccc3n2)cc1 do in these assays?
Bfl-1 A1 inh: inactive; UPR XBP1 act: inactive; CHOP inh: inactive; CHOP UPR activ: inactive

How did CC(C)(C)C1CCc2onc(C(=O)Nc3cnn(Cc4ccc(F)cc4)c3)c2C1 (stereo not drawn) do in these assays?
Bfl-1 A1 inh: inactive; UPR XBP1 act: inactive; CHOP inh: 86.2; CHOP UPR activ: inactive

What do the screens show for `COC(=O)N/N=C\c1c(C)[nH]n(-c2ccccc2)c1=O`?
Bfl-1 A1 inh: inactive; UPR XBP1 act: inactive; CHOP inh: inactive; CHOP UPR activ: inactive

How did COC(=O)c1c(NC(=O)Cn2cnc([N+](=O)[O-])n2)sc2c1CCC(C)C2 (stereo not drawn) do in these assays?
Bfl-1 A1 inh: inactive; UPR XBP1 act: inactive; CHOP inh: 75; CHOP UPR activ: inactive

Results for Cc1ccccc1-c1nc(CN2CCC(C(=O)NCCC3=CCCCC3)CC2)c(C)o1 ?
Bfl-1 A1 inh: inactive; UPR XBP1 act: inactive; CHOP inh: 71.0; CHOP UPR activ: inactive

Results for Cc1[nH]c2ccccc2c1C(=O)CSc1nc2ncc(Cl)cc2[nH]1 ?
Bfl-1 A1 inh: inactive; UPR XBP1 act: inactive; CHOP inh: 86.0; CHOP UPR activ: inactive

How did C/C(=N/Nc1ccc(C)cc1)C1(C)N(O)C(C)(C)C(c2ccco2)=[N+]1[O-] (stereo not drawn) do in these assays?
Bfl-1 A1 inh: inactive; UPR XBP1 act: inactive; CHOP inh: inactive; CHOP UPR activ: inactive

Results for O=C(Nc1ccc(N2CCCC2)cc1)c1ccc(Br)cc1 ?
Bfl-1 A1 inh: inactive; UPR XBP1 act: inactive; CHOP UPR activ: inactive

What do the screens show for `Cc1cccc(NC(=O)c2cc(-c3cc(C)ccc3O)n[nH]2)c1`?
Bfl-1 A1 inh: inactive; UPR XBP1 act: inactive; CHOP UPR activ: inactive

Results for CCC(C(=O)NCCC(C)C)n1ccc2cc(S(=O)(=O)N3CCCCC3)ccc21 (stereo not drawn) ?
Bfl-1 A1 inh: inactive; UPR XBP1 act: inactive; CHOP UPR activ: inactive

How did CC(=O)Nc1ccc(NC(=O)c2ccccc2F)cc1 do in these assays?
Bfl-1 A1 inh: inactive; UPR XBP1 act: inactive; CHOP inh: inactive; CHOP UPR activ: inactive

What do the screens show for `Cc1cc(NC(=O)c2cc(-c3ccccc3)on2)no1`?
Bfl-1 A1 inh: inactive; UPR XBP1 act: inactive; CHOP inh: inactive; CHOP UPR activ: inactive

How did NC(=O)CC(NC(=O)Cc1ccc(Br)cc1)c1ccc(NCC2CC2)c([N+](=O)[O-])c1 (stereo not drawn) do in these assays?
Bfl-1 A1 inh: inactive; UPR XBP1 act: inactive; CHOP inh: 77; CHOP UPR activ: inactive

How did CC(C)CCOc1ccc(/C=C2\CCn3c2nc2cc(C(=O)O)ccc2c3=O)cc1 do in these assays?
CHOP inh: 90

What do the screens show for `Cc1cc(C(=O)N/N=C/c2cc(Br)cc(Br)c2OC(=O)c2cccc(F)c2)n[nH]1`?
Bfl-1 A1 inh: inactive; UPR XBP1 act: inactive; CHOP inh: 92; CHOP UPR activ: inactive

How did O=C(c1ccc(CNc2c(NC3CCCCC3)c(=O)c2=O)cc1)N1CCc2ccccc21 do in these assays?
CHOP inh: 73.5

How did COc1cc(OC)cc(-n2nnnc2SCC(=O)NCc2ccc3c(c2)OCO3)c1 do in these assays?
Bfl-1 A1 inh: inactive; UPR XBP1 act: inactive; CHOP inh: inactive; CHOP UPR activ: inactive

What do the screens show for `CCOc1ccc(N2C(=O)CC(SC(=NC)Nc3ccc4c(c3)OCO4)C2=O)cc1` (stereo not drawn)?
Bfl-1 A1 inh: inactive; UPR XBP1 act: inactive; CHOP inh: 73; CHOP UPR activ: inactive

What do the screens show for `O=c1cc(NCc2ccc3c(c2)OCO3)[nH]c(=O)n1-c1ccc(Cl)cc1`?
Bfl-1 A1 inh: inactive; UPR XBP1 act: inactive; CHOP inh: inactive; CHOP UPR activ: inactive

How did Cc1cc(NC(=O)CN2C(=O)NC(Cc3ccccc3)C2=O)no1 (stereo not drawn) do in these assays?
Bfl-1 A1 inh: inactive; UPR XBP1 act: inactive; CHOP inh: inactive; CHOP UPR activ: inactive

Results for CCC(=O)N1CCN(c2nc(-c3ccccc3)c3c(c2C#N)CCCC3)CC1 ?
Bfl-1 A1 inh: inactive; UPR XBP1 act: inactive; CHOP inh: 73; CHOP UPR activ: inactive

Results for CC(C)(C)c1ccc(C2CC2C(=O)N/N=C\c2cc3ccccc3nc2Cl)cc1 (stereo not drawn) ?
Bfl-1 A1 inh: inconclusive; UPR XBP1 act: inactive; CHOP inh: inactive; CHOP UPR activ: inactive

How did CCOc1ccc(NC(=O)c2csc3c2CCCC3)cc1 do in these assays?
Bfl-1 A1 inh: inactive; UPR XBP1 act: inactive; CHOP inh: inactive; CHOP UPR activ: inactive

What do the screens show for `N#CC(c1ccc(O)cc1)N1CCCCC1` (stereo not drawn)?
Bfl-1 A1 inh: inactive; UPR XBP1 act: inactive; CHOP inh: inactive; CHOP UPR activ: inactive

Results for COc1ccc(NS(=O)(=O)c2cccc(C(=O)OCC(=O)N3CCN(c4ccc(OC)cc4)CC3)c2)cc1 ?
Bfl-1 A1 inh: inactive; UPR XBP1 act: inactive; CHOP UPR activ: inactive

How did CCCCC(=O)NC(c1ccccc1)c1ccc2cccnc2c1O (stereo not drawn) do in these assays?
Bfl-1 A1 inh: inactive; UPR XBP1 act: inactive; CHOP UPR activ: inactive

Results for O=C(O)c1cccnc1-c1ncccc1C(=O)O ?
Bfl-1 A1 inh: inactive; UPR XBP1 act: inactive; CHOP inh: inactive; CHOP UPR activ: inactive

How did CCCC(=O)NC(=S)Nc1cccc(Cl)c1N1CCCC1 do in these assays?
Bfl-1 A1 inh: inactive; UPR XBP1 act: inactive; CHOP inh: 81; CHOP UPR activ: inactive

How did O=c1c(O)c(-c2ccc3c(c2)OCO3)oc2ccccc12 do in these assays?
Bfl-1 A1 inh: inactive; UPR XBP1 act: inactive; CHOP inh: 73.7; CHOP UPR activ: inactive
